Measurements taken from ChEMBL document CHEMBL2311367, “Synthesis, biological evaluation, and molecular modeling of glycyrrhizin derivatives as potent high-mobility group box-1 inhibitors with anti-heart-failure activity in vivo” (J Med Chem, 2013).
Numbering of substitutions follows the chain as printed. The source made the active and inactive calls. The calls are words filed in the database; no cut-off is given here.

Legend:
[1] = molecular target: T1, High mobility group protein B1 (Mus musculus) (UniProt P63158); assay: Inhibition of HMGB1 in mouse RAW264.7 cells assessed as LPS-induced TNFalpha release treated for 2 hrs prior to LPS-challenge measured after 16 hrs by ELISA; format: cell-based
T1 sequence (whole entry): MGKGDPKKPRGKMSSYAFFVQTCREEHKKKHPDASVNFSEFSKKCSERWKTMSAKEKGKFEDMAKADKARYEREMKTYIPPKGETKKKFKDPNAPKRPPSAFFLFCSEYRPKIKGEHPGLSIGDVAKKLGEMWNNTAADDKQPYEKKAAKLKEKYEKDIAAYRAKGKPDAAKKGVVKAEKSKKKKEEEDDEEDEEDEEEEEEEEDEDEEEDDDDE
Method in brief: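 RAW 264.7 murine macrophage-like cells grown in RPMI 1640 with 10% heat-inactivated FBS and 2 mM glutamine, 5% CO2. Compounds or HMGB1 neutralizing antibody added 2 h before LPS (0.01 ng/mL), then 16 h stimulation; TNF-α in supernatant measured by ELISA. Each compound run at least twice in triplicate; ED50 given with 95% confidence interval.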

Mus musculus [2] = assay: Cardioprotective activity against DOX-induced acute heart failure DCM in ip dosed C57BL/6J mouse model assessed as improvement in the maximum descending rate of the LV pressure administered qd from day 10 post DOX-challenge measured after 50 days by echocardiography; format: functional, organism-based
Mus musculus [3] = assay: Cardioprotective activity against DOX-induced chronic heart failure DCM ip dosed C57BL/6J mouse model assessed as improvement of diastolic interventricular septum administered qd from day 70 post DOX challenge measured after 35 days; format: functional, organism-based
Mus musculus [4] = assay: Cardioprotective activity against DOX-induced chronic heart failure DCM ip dosed C57BL/6J mouse model assessed as increase in survival rate administered qd from day 70 post DOX challenge measured after 35 days; format: functional, organism-based
Method in brief: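 Chronic DOX model: ip DOX at 3.5 mg/kg weekly for 8 weeks, then once-daily treatment with the indicated agent beginning two weeks after the last DOX dose. Survival followed by Kaplan-Meier curves and compared with a log rank test, n = 20/group.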

Mus musculus [5] = assay: Cardioprotective activity against DOX-induced acute heart failure DCM in ip dosed C57BL/6J mouse model assessed as increase in survival rate administered qd from day 10 post DOX-challenge measured after 50 days by echocardiography; format: functional, organism-based
Mus musculus [6] = assay: Cardioprotective activity against DOX-induced acute heart failure DCM in ip dosed C57BL/6J mouse model assessed as increase in ejection fraction administered qd from day 10 post DOX-challenge measured after 50 days by echocardiography; format: functional, organism-based
Mus musculus [7] = assay: Cardioprotective activity against DOX-induced chronic heart failure DCM ip dosed C57BL/6J mouse model assessed as improvement of LV diastolic anterior wall administered qd from day 70 post DOX challenge measured after 35 days; format: functional, organism-based
Mus musculus [8] = assay: Cardioprotective activity against DOX-induced chronic heart failure DCM ip dosed C57BL/6J mouse model assessed as improvement of fractional shortening administered qd from day 70 post DOX challenge measured after 35 days; format: functional, organism-based
Mus musculus [9] = assay: Cardioprotective activity against DOX-induced chronic heart failure DCM ip dosed C57BL/6J mouse model assessed as improvement of systolic interventricular septum administered qd from day 70 post DOX challenge measured after 35 days; format: functional, organism-based
Mus musculus [10] = assay: Cardioprotective activity against DOX-induced chronic heart failure DCM ip dosed C57BL/6J mouse model assessed as improvement of ejection fraction administered qd from day 70 post DOX challenge measured after 35 days; format: functional, organism-based
Mus musculus [11] = assay: Cardioprotective activity against DOX-induced acute heart failure DCM in ip dosed C57BL/6J mouse model assessed as increase in fractional shortening administered qd from day 10 post DOX-challenge measured after 50 days by echocardiography; format: functional, organism-based
Mus musculus [12] = assay: Cardioprotective activity against DOX-induced acute heart failure DCM in ip dosed C57BL/6J mouse model assessed as improvement in the maximum ascending rate of the LV pressure administered qd from day 10 post DOX-challenge measured after 50 days by echocardiography; format: functional, organism-based
[13] = molecular target: T2, High mobility group protein B1 (Homo sapiens, UniProt P09429); assay: Binding affinity to HMGB1 (unknown origin)
T2 sequence (P09429 whole entry): T1 sequence (whole entry) with D189E, E202D

ED50 [1]	SMILES	Activity (Mus musculus [2])	Activity (Mus musculus [5])	Activity (Mus musculus [6])	Activity (Mus musculus [11])	Activity (Mus musculus [12])	other results
–	CC1(C)[C@@H](O[C@H]2O[C@H](C(=O)O)[C@@H](O)[C@H](O)[C@H]2O[C@@H]2O[C@H](C(=O)O)[C@@H](O)[C@H](O)[C@H]2O)CC[C@]2(C)[C@H]3C(=O)C=C4[C@@H]5C[C@@](C)(CN[C@@H](Cc6ccccc6)C(=O)O)CC[C@]5(C)CC[C@@]4(C)[C@]3(C)CC[C@@H]12	–	–	–	–	–	inhibition [1]: inactive
193 µM	CC1(C)[C@@H](O[C@H]2O[C@H](C(=O)O)[C@@H](O)[C@H](O)[C@H]2O[C@@H]2O[C@H](C(=O)O)[C@@H](O)[C@H](O)[C@H]2O)CC[C@]2(C)[C@H]3C(=O)C=C4[C@@H]5C[C@@](C)(CNC6CCCCC6)CC[C@]5(C)CC[C@@]4(C)[C@]3(C)CC[C@@H]12	–	–	–	–	–	–
–	CC1(C)[C@@H](O[C@H]2O[C@H](C(=O)O)[C@@H](O)[C@H](O)[C@H]2O[C@@H]2O[C@H](C(=O)O)[C@@H](O)[C@H](O)[C@H]2O)CC[C@]2(C)[C@H]3C(=O)C=C4[C@@H]5C[C@@](C)(CN[C@@H](Cc6ccc(O)cc6)C(=O)O)CC[C@]5(C)CC[C@@]4(C)[C@]3(C)CC[C@@H]12	–	–	–	–	–	inhibition [1]: inactive
141 µM	CC1(C)[C@@H](O[C@H]2O[C@H](C(=O)O)[C@@H](O)[C@H](O)[C@H]2O[C@@H]2O[C@H](C(=O)O)[C@@H](O)[C@H](O)[C@H]2O)CC[C@]2(C)[C@H]3C(=O)C=C4[C@@H]5C[C@@](C)(CN[C@@H](CCC(=O)O)C(=O)O)CC[C@]5(C)CC[C@@]4(C)[C@]3(C)CC[C@@H]12	Active	Active	Active	Active	Active	Activity (Mus musculus [3]): Active; Activity (Mus musculus [4]): Active; Activity (Mus musculus [7]): Active; Activity (Mus musculus [8]): Active; Activity (Mus musculus [9]): Active; Activity (Mus musculus [10]): Active
144 µM	CC1(C)[C@@H](O[C@H]2O[C@H](C(=O)O)[C@@H](O)[C@H](O)[C@H]2O[C@@H]2O[C@H](C(=O)O)[C@@H](O)[C@H](O)[C@H]2O)CC[C@]2(C)[C@H]3C(=O)C=C4[C@@H]5C[C@@](C)(CN[C@@H](CC(=O)O)C(=O)O)CC[C@]5(C)CC[C@@]4(C)[C@]3(C)CC[C@@H]12	Active	Active	Active	Active	Active	Activity (Mus musculus [3]): inactive; Activity (Mus musculus [4]): inactive; Activity (Mus musculus [7]): inactive; Activity (Mus musculus [8]): inactive; Activity (Mus musculus [9]): inactive; Activity (Mus musculus [10]): inactive
337 µM	C[C@H](NC[C@@]1(C)CC[C@]2(C)CC[C@]3(C)C(=CC(=O)[C@@H]4[C@@]5(C)CC[C@H](O[C@H]6O[C@H](C(=O)O)[C@@H](O)[C@H](O)[C@H]6O[C@@H]6O[C@H](C(=O)O)[C@@H](O)[C@H](O)[C@H]6O)C(C)(C)[C@@H]5CC[C@]43C)[C@@H]2C1)C(=O)O	Active	inactive	inactive	–	Active	–
226 µM	CCCNC[C@@]1(C)CC[C@]2(C)CC[C@]3(C)C(=CC(=O)[C@@H]4[C@@]5(C)CC[C@H](O[C@H]6O[C@H](C(=O)O)[C@@H](O)[C@H](O)[C@H]6O[C@@H]6O[C@H](C(=O)O)[C@@H](O)[C@H](O)[C@H]6O)C(C)(C)[C@@H]5CC[C@]43C)[C@@H]2C1	–	–	–	–	–	–
–	CC1(C)[C@@H](O[C@H]2O[C@H](C(=O)O)[C@@H](O)[C@H](O)[C@H]2O[C@@H]2O[C@H](C(=O)O)[C@@H](O)[C@H](O)[C@H]2O)CC[C@]2(C)[C@H]3C(=O)C=C4[C@@H]5C[C@@](C)(CNCC(=O)O)CC[C@]5(C)CC[C@@]4(C)[C@]3(C)CC[C@@H]12	inactive	inactive	inactive	inactive	inactive	inhibition [1]: inactive
70 µM	CC1(C)[C@@H](O[C@H]2O[C@H](C(=O)O)[C@@H](O)[C@H](O)[C@H]2O[C@@H]2O[C@H](C(=O)O)[C@@H](O)[C@H](O)[C@H]2O)CC[C@]2(C)[C@H]3C(=O)C=C4[C@@H]5C[C@@](C)(C(=O)O)CC[C@]5(C)CC[C@@]4(C)[C@]3(C)CC[C@@H]12 [GLYCYRRHIZIN]	–	–	–	–	–	Kd [13]: 150 µM
161 µM	CC1(C)[C@@H](O[C@H]2O[C@H](C(=O)O)[C@@H](O)[C@H](O)[C@H]2O[C@@H]2O[C@H](C(=O)O)[C@@H](O)[C@H](O)[C@H]2O)CC[C@]2(C)[C@H]3C(=O)C=C4[C@@H]5C[C@@](C)(CN[C@@H](CO)C(=O)O)CC[C@]5(C)CC[C@@]4(C)[C@]3(C)CC[C@@H]12	Active	Active	Active	Active	Active	–
144 µM	CC1(C)[C@@H](O[C@H]2O[C@H](C(=O)O)[C@@H](O)[C@H](O)[C@H]2O[C@@H]2O[C@H](C(=O)O)[C@@H](O)[C@H](O)[C@H]2O)CC[C@]2(C)[C@H]3C(=O)C=C4[C@@H]5C[C@@](C)(CN[C@@H](Cc6c[nH]c7ccccc67)C(=O)O)CC[C@]5(C)CC[C@@]4(C)[C@]3(C)CC[C@@H]12	Active	Active	Active	Active	Active	–
